Reference: PubChem BioAssay
Active and inactive are the calls of the source.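 Rule for the calls, unless noted: active = inhibition at or above 50% at 10 µM; inactive = inhibition below 50%.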

How the values were obtained:
[1] = inhibitors of TNFa-induced NFkB p65 translocation, primary screen, imaging, HUVEC, MLSMR starter and 10KST1 sets (AID 438;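 active = inhibition above 20% together with a positive visual image hit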;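 note: compound added about 3h40 before a 20 min TNFalpha stimulation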;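 for inhibition: signal is the nuclear over cytoplasmic p65 intensity ratio per well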); details: HUVEC TNFa-induced p65 nuclear translocation; cell count: measured here: nuclei count (cytotoxicity indicator), at 2.08 µM; inhibition: at 2 µM, stronger effect = higher value, 0% TNFa-plus-vehicle, 100% no-TNFa wells
[2] = inhibitors of mutant huntingtin aggregation, primary screen, imaging, exon1htt(103Q)mCFP cells, high-content imaging (AID 483;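 active = visual image review flags a hit and inhibition of aggregation exceeds 20%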;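 note: compound exposure lasted 3 days before fixation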;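 for nuclei count: percent of the per-plate median nuclei count of sample wells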); details: exon1htt(103Q)mCFP cell line, aggregate imaging, at 2 µM; inhibition of aggregation: stronger effect = higher value; nuclei count: measured here: cell count, toxicity
[3] = inhibitors of E-selectin induction by TNFa, primary screen, imaging, HUVEC, immunofluorescence, MLSMR starter and 10KST1 sets (AID 487;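 active = visually confirmed hit in the image check and inhibition above 20%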;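 for inhibition: signal is fraction of cell area covered by stained E-selectin grains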;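 for nuclei count: 100% = median nuclei count of all wells on the same plate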); details: HUVEC TNFalpha-induced E-selectin immunofluorescence imaging, at 2 µM; inhibition: stronger effect = higher value; nuclei count: measured here: cell number, toxicity
[4] = molecular target: Voltage-gated potassium channel subunit beta-2 (Rattus norvegicus) (UniProt P62483); experiment: KvBeta enzyme negative modulators, primary screen, biochemical, NADPH fluorescence (AID 622;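 active = fluorescence slope higher than the sample average by over 3 SD, cut at about -0.22 in these data, passing the limit was not always enough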;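 note: slope of raw intensity against log time taken from 70 to 1610 s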); details: recombinant KvBeta, 4-cyanobenzaldehyde reduction, at 10 µM, stronger effect = higher value
Voltage-gated potassium channel subunit beta-2 (Rattus norvegicus), sequence (P62483 whole entry, looked up): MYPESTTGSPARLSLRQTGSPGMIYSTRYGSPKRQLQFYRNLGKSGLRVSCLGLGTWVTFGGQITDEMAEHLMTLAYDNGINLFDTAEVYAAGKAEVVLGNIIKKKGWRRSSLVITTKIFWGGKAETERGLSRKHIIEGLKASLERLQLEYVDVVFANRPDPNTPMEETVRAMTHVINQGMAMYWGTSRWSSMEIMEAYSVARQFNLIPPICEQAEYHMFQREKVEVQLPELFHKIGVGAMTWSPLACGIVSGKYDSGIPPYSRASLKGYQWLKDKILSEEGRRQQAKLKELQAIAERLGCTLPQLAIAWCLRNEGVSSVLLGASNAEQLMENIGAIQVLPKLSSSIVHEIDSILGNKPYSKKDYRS

[5] = molecular target: Voltage-gated potassium channel subunit beta-2 (Rattus norvegicus) (UniProt P62483); experiment: KvBeta positive modulators, primary screen, biochemical, NADPH fluorescence (AID 623;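 active = NADPH fluorescence slope more negative than the mean of all samples by about 3 SD, 99.7% confidence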;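 note: fluorescence intensity change per second fitted from 20 to 320 s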); details: Recombinant KvBeta, NADPH fluorescence decrease slope, 10 min; at 10 µM; stronger effect = lower value
[6] = molecular target: Alpha-2C adrenergic receptor (Homo sapiens) (UniProt P18825); experiment: modulators of alpha2C/GIRK thallium flux, primary screen, cell-based, HEK293 alpha2C/GIRK1/2 (AID 624;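 active = fluorescence slope after compound addition differing from the mean of all screened samples at 99.7% confidence, in either direction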;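 note: slope of fluorescence ratio to pre-addition baseline per second over 15 to 24 s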); details: thallium flux BTC fluorescence, at 10 µM, actives lie on both sides
Alpha-2C adrenergic receptor (Homo sapiens), sequence (P18825 whole entry, looked up): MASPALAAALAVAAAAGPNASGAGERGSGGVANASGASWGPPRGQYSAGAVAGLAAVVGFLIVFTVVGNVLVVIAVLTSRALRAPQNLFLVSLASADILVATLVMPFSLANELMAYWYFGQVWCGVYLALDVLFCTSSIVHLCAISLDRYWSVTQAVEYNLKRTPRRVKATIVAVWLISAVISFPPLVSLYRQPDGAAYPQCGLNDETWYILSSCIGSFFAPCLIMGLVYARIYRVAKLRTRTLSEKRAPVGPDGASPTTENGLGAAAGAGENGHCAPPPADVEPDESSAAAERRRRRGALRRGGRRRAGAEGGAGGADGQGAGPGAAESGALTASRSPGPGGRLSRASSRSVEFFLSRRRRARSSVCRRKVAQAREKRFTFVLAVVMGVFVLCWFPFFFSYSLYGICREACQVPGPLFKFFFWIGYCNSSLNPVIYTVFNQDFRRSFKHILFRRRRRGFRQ

[7] = inhibitors of larval lipid processing in zebrafish, primary screen, whole organism, PED6 fluorescence, gall bladder and intestine (AID 686;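 active = a full or partial loss of lipid-probe fluorescence in the fish gall bladder, intestine or both, judged by eye; inactive = no fluorescence loss, or compound toxic to the fish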;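 note: larvae 5 to 7 days old with five fish per well; signal comes from phospholipase A2 cleavage of quenched PED6 carried via bile; overnight exposure to compound and PED6 before scoring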); details: Zebrafish larvae PED6 lipid processing, fluorescence scoring; screened at 20 µM (by protocol)
Outline: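 Also added: quenched phospholipase substrate PED6, 100 nM final, ingested by larvae; System: zebrafish larvae, 5-7 d; Quantity: 5 larvae per well; Compound: 20 µM single dose; Schedule: overnight compound and PED6 incubation; Read-out: visual per-well fluorescence inhibition score; Measured by: By-eye fluorescence microscopy; Medium: E3.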

[8] = inhibitors of Sendai virus-induced IRF3 signaling, primary screen, TLR/RLR signaling modifier project, cell-based, Sendai virus stimulus, luciferase, 10K MLSCN set (AID 602276); details: HEK293 RL24 IRF3 luciferase reporter, at 10 µM, stronger effect = higher value;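 note: firefly luciferase from ISG56 promoter only with Renilla not read in this screen; 0% = Sendai virus plus DMSO and 100% = medium plus DMSO without virus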
[9] = inhibitors of poly I:C-induced TLR3 signaling, primary screen, cell-based, poly I:C stimulus, luciferase, 10K MLSCN set (AID 602277;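 active = inhibition of the reporter signal at or above 50%; inactive = inhibition below 50%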); details: HEK293-TLR3 RL24 IRF3 luciferase reporter, at 10 µM, stronger effect = higher value

| Compound | cell count [1] | inhibition [1] | inhibition of aggregation [2] | nuclei count [2] | inhibition [3] | nuclei count [3] | fluorescence slope [4] | NADPH fluorescence slope [5] | slope [6] | outcome [7] | inhibition [8] | inhibition [9] |
| --- | --- | --- | --- | --- | --- | --- | --- | --- | --- | --- | --- | --- |
| O=c1c2cnn(-c3ccccc3)c2ncn1/N=C/c1ccncc1 | 476 | -7.8% (inactive) | 3.3% (inactive) | 119% | -71.4% (inactive) | 108% | -0.378 (inactive) | -5.9e-05 (inactive) | 0.00444 (inactive) | inactive | 11.6% (inactive) | 11.3% (inactive) |
| CCOC(=O)c1ccc(CNC(=O)C(Cc2c[nH]c3ccccc23)NC(C)=O)o1 (stereo not drawn) | 444 | -0.3% (inactive) | -11.1% (inactive) | 122% | -52.8% (inactive) | 167% | -0.369 (inactive) | -4.9e-06 (inactive) | 0.00652 (inactive) | inactive | 17% (inactive) | 29.3% (inactive) |
| Cc1ccc(CN2CCN(C(=O)C3CCC3)CC2)cc1 | 361 | 3.3% (inactive) | 23.3% (inactive) | 94.3% | -20.6% (inactive) | 104% | -0.447 (inactive) | -2.3e-05 (inactive) | 0.00503 (inactive) | inactive; toxic | 15.1% (inactive) | 6.88% (inactive) |
| CCN(CC)S(=O)(=O)c1ccc2c(c1)nc(SCn1nnc3ccccc3c1=O)n2CC | 765 | 6% (inactive) | 6.8% (inactive) | 94.2% | -114% (inactive) | 129% | -0.433 (inactive) | -6.2e-05 (inactive) | 0.00509 (inactive) | inactive | 15.4% (inactive) | 11.9% (inactive) |
| CC(=O)Nc1c(O)[nH]c2ccccc12 | 566 | -25.9% (inactive) | -9.8% (inactive) | 98.9% | -5.9% (inactive) | 102% | -0.414 (inactive) | -5.4e-05 (inactive) | 0.00575 (inactive) | inactive | 10.4% (inactive) | 16.8% (inactive) |
| C=CCSc1nnc(-c2ccc(Cl)cc2Cl)o1 | 400 | 0.2% (inactive) | 16.3% (inactive) | 84.8% | 14.7% (inactive) | 88.4% | -0.373 (inactive) | -5.2e-05 (inactive) | 0.00563 (inactive) | inactive | -1.24% (inactive) | -58.3% (inactive) |
| Cc1ccc(CN2C(=O)CCC2C(=O)NCCCN2CCCC(C)C2)cc1 (stereo not drawn) | 436 | 6.9% (inactive) | -3.9% (inactive) | 106% | -43.5% (inactive) | 129% | -0.434 (inactive) | -2.5e-05 (inactive) | 0.0056 (inactive) | inactive | -5.02% (inactive) | 4.05% (inactive) |
| CC1Oc2ccccc2N(CC(=O)NCc2cccs2)C1=O (stereo not drawn) | 787 | 1.6% (inactive) | 2.2% (inactive) | 91.4% | -146% (inactive) | 120% | -0.448 (inactive) | -6e-05 (inactive) | 0.00433 (inactive) | active; weak signal in gallbladder only | -0.51% (inactive) | -12.6% (inactive) |
| CCOC(=O)N1CCN(C(=O)CN(Cc2ccccc2)S(=O)(=O)c2ccc(OC)c(C)c2)CC1 | 320 | -2.3% (inactive) | 1.8% (inactive) | 106% | -6.6% (inactive) | 70.5% | -0.38 (inactive) | 1e-05 (inactive) | 0.00442 (inactive) | inactive | -4.93% (inactive) | 1.48% (inactive) |
| O=C(CCn1[nH]c(=O)c2ccccc2c1=O)NCCO | 588 | -6.5% (inactive) | 0.4% (inactive) | 97.8% | -35.4% (inactive) | 71.1% | -0.361 (inactive) | -5.6e-05 (inactive) | 0.00681 (inactive) | inactive | 1.06% (inactive) | -8.68% (inactive) |
| COC(=O)CCN(C(=O)c1ccc2c(c1)OCO2)c1ccccn1 | 730 | 2.9% (inactive) | -10.6% (inactive) | 98.2% | -0.1% (inactive) | 89.7% | -0.4 (inactive) | -4.5e-06 (inactive) | 0.00511 (inactive) | inactive | 17.3% (inactive) | 18% (inactive) |
| COc1ccc(Cl)cc1N1CCN(CCNC(=O)Nc2ccccc2C)CC1 | 353 | 0.6% (inactive) | -3.4% (inactive) | 108% | -3.8% (inactive) | 111% | -0.452 (inactive) | -1.3e-05 (inactive) | 0.00435 (inactive) | inactive | 21.9% (inactive) | 8.13% (inactive) |
| COc1ccc2cc(C#N)c(N3CCN(Cc4nnnn4CCC(C)C)CC3)nc2c1 | 363 | 7% (inactive) | 20.7% (inactive) | 85.8% | -5.8% (inactive) | 78.1% | -0.379 (inactive) | -3.8e-05 (inactive) | 0.00501 (inactive) | inactive | 12.8% (inactive) | -2.3% (inactive) |
| O=C(NCc1cccnc1)c1cccc(C(F)(F)F)c1 | 355 | 5.2% (inactive) | 1.3% (inactive) | 111% | 4.9% (inactive) | 103% | -0.452 (inactive) | -2.9e-05 (inactive) | 0.00523 (inactive) | inactive | 11.3% (inactive) | 20.1% (inactive) |
